A selection: hits, their analogues and other compounds. The true share with any hit is near 2.2%.
APP 5UTR inh – APP translation inhibition. SH-SY5Y APP 5'UTR-luciferase reporter, luminescence. AID 1285. inhibition, % at 2 µM. 0.82% of 190,000 active;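 active means inhibition above a set limit, derived from the sample mean plus 3 SD, cut at about 45% in these data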
Ba/F3 V617F tox – lowers viability of Ba/F3 cells expressing EpoR and JAK2V617F. ATP luminescence. inhibition, % at 5.6 µM. 1.1% of 220,000 active. AID 1446;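 active means inhibition above the campaign mean plus 3 SD over all tested compounds, cut at about 24% in these data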;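 further: cytokine-independent growth of Ba/F3 cells driven by EpoR plus mutant JAK2; 0% = DMSO-treated cells and 100% = JAK inhibitor I control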
BaF3 tox – parental Ba/F3 viability inhibition as JAK2V617F counter-screen. CellTiter-Glo ATP luminescence. inhibition, % at 5.6 µM. 1.1% of 220,000 active. AID 1486;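 active means inhibition above a per-campaign cutoff, the mean inhibition of all tested compounds plus 3 SD, cut at about 27% in these data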;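 further: 0% = DMSO wells and 100% = JAK Inhibitor I control wells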
MT stabilize HCS – stabilizes microtubules in HeLa cells | AID 2205 | 0.83% of 200,000 active | HeLa tubulin immunostaining HCS, 24 h; share of cells brighter than vehicle mean+2SD | % tubulin-high responders, % at 10 µM;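 active means plate Z-score above 3 for both tubulin-high and condensed-nucleus cell shares, with cell loss under 80%, at 10 µM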;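 further: anti alpha tubulin signal scored within the nucleus-defined area of each cell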
bCat nuc transl – modulators of beta-catenin nuclear translocation | HeLa beta-catenin nuclear translocation, immunofluorescence imaging | nuclear translocation activity, % at 5 µM | 0.3% of 190,000 active | AID 1665;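 active means nuclear translocation activity above 50% at 5 µM, with a well cell count of 50 or more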;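 further: per-cell ratio of nuclear to cytoplasmic median beta-catenin stain intensity; plate controls were DMSO negative control for no effect and GSK-3 inhibitor IX positive control for full effect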
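Read-out: Nuclear/cytoplasmic beta-catenin signal ratio, % activation | Assay system: Human HeLa cell line | Times: 24 h compound exposure at 37°C, 5% CO2 | Signal: Fluorescence imaging of beta-catenin antibody stain plus DAPI | Dosing: 5 µM primary, 0.02–20 µM confirmation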
IEC-6 tox – IEC-6 cytotoxicity, counter-screen for KLF5 inhibitors; luminescence viability; inhibition, % at 5 µM; 0.78% of 290,000 active; AID 1825;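 further: 0% = plate median of test compound wells and 100% = cytotoxic reference compound wells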
IEC-6 cytotox cf – IEC-6 cytotoxicity, confirmation assay; shares compounds with IEC-6 tox; IEC-6 rat intestinal epithelial viability, luminescence; inhibition, % at 5 µM; 63% of 1,900 active; AID 1907;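 further: 0% = vehicle and 100% = reference cytotoxic drug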
Active calls of the source: *; / = no result given. Unless noted, no stated cut-off is given here; in the data, active means inhibition above about 22%; inactive means the rest.

SMILES | APP 5UTR inh | Ba/F3 V617F tox | BaF3 tox | MT stabilize HCS | bCat nuc transl | IEC-6 tox | IEC-6 cytotox cf
O=C(COc1ccc(S(=O)(=O)N2CCOCC2)cc1)Nc1ccc2c(c1)OCCO2 | -13 | -3 | 0 | 2 | / | 4 | /
Cc1cccnc1Nc1nc(-c2ccccn2)cs1 | 93* | 89* | 77* | 2 | 4 | 84* | 88*
COc1ccc(N/C=C/C(=O)c2cc(OC)c(OC)c(OC)c2)cc1 | / | / | / | / | / | 81* | 59*
O=C(Nc1ccc(Cl)cn1)c1cccc2ccccc12 | / | / | / | / | / | 44* | 25*
COc1ccc(Cc2nnc(N/N=C/c3ccc(Br)cc3)[nH]c2=O)cc1OC | / | -3 | 1 | / | 1 | -1 | /
O=C(NC(Nc1nc2ccc([N+](=O)[O-])cc2s1)(C(F)(F)F)C(F)(F)F)c1ccccc1Cl | 66* | 100* | 81* | 3 | 8 | 76* | 97*
COc1ccc(C(=O)N2CCc3cc4c(cc3C2C)OCCCO4)cc1 (centres undefined) | / | / | / | / | / | 13 | /
Cc1nc(C(C)NC(=O)CCc2nnc(-c3ccsc3)o2)cs1 (centres undefined) | -8 | -1 | 3 | 2 | 1 | 0 | /
CC1CC(C)CN(CCCNC(=O)c2ccc3nc(N4CCCCC4)sc3c2)C1 (centres undefined) | / | / | / | / | / | 27* | 2
CCOC(=O)C1=C(C)NC(=S)NC1c1ccc(OCC(=O)N2CCCCC2)cc1 (centres undefined) | / | / | / | / | / | -3 | /
Cc1c(N/N=C(\C#N)C(=O)c2ccccc2)c(=O)n(-c2ccccc2)n1C | 77* | 12 | 10 | 4 | 2 | 39* | 44*
O=C(NCc1ccc2c(c1)OCO2)C1CC(=O)N(c2ccc(Cl)cc2)C1 (centres undefined) | / | / | / | / | / | -4 | /
CCOC(=O)c1c(CSC(=N)N)n(C)c2cc(Br)c(OC(C)=O)cc12 | / | -1 | -4 | / | -2 | 24* | 12
CC(C)OC(=O)c1ccc2nc3ccccc3nc2c1 | / | / | / | / | / | 24* | 20
Cc1ccc(NC(=O)[C@H](Cc2c[nH]c3ccccc23)NC(=O)[C@@H]2Cc3ccccc3CN2)c(C)c1 | / | / | / | / | / | 32* | 6
CCn1c(NC2CCCCC2)nc2ccccc21 | 9 | 5 | 7 | 2 | 1 | 3 | /
CC(C)C(=O)NC(c1cccc([N+](=O)[O-])c1)c1ccc2cccnc2c1O (centres undefined) | / | / | / | / | / | 25* | 67*
Cc1cccc(N2CCN(C(=O)C3CCN(c4ncnc5c4nc4n5CCCCC4)CC3)CC2C)c1 (centres undefined) | / | / | / | / | / | -5 | /
O=C(NCc1ccccc1)c1cc[n+](CC(=O)c2cccs2)cc1 | / | 4 | -4 | / | 0 | 8 | /
Cc1nn2c(NCc3ccccn3)cc(C(C)(C)C)nc2c1-c1ccccc1 | / | -2 | -2 | / | -1 | 0 | /
CCOC(=O)c1ccccc1NC(=O)CN(c1ccccc1OCC)S(C)(=O)=O | 16 | 0 | 2 | 6 | 1 | -6 | /
CCOC(=O)C1CCN(c2ncnc3c2cnn3C)CC1 | / | / | / | / | / | -2 | /
C=CCOC(=O)C1=C(C)NC(C)=C(C(=O)OCC=C)C1c1cn(-c2ccccc2)nc1-c1ccco1 | -6 | -3 | -1 | 3 | 1 | 1 | /
CC(C)(C)c1ccc(-n2nc(C(N)=O)c(O)cc2=O)cc1 | 7 | 3 | 3 | 2 | -2 | 7 | /
COc1ccc(C)cc1NC(=O)CNC(c1ccccc1)c1ccc(C)cc1 (centres undefined) | / | / | / | / | / | 69* | 51*
SMILES | APP 5UTR inh | Ba/F3 V617F tox | BaF3 tox | MT stabilize HCS | bCat nuc transl | IEC-6 tox | IEC-6 cytotox cf
C/C(=N\NC(=O)c1ccn(C)n1)c1cccc(NC(=O)c2ccc(C)s2)c1 | -13 | -1 | 5 | 4 | -1 | 8 | /
C=CCn1c(CSc2ccccc2[N+](=O)[O-])n[nH]c1=S | / | / | / | / | / | 6 | /
O=C(O)c1cc([N+](=O)[O-])ccc1N1CCCCC1 | 10 | 2 | 9 | 2 | 2 | 2 | /
CN1CCc2c(sc(NC(=O)c3ccc([N+](=O)[O-])o3)c2C(N)=O)C1 | / | / | / | / | / | 101* | 88*
CCN1/C(=C/c2ccc3cc(C)ccc3[n+]2CC)Sc2ccccc21 | 81* | 102* | 106* | 68* | 0 | 50* | 70*
COc1cc2cc(-c3ccc(O)cc3O)nc(C)c2cc1OC | / | / | / | / | / | 22* | 16
COc1ccccc1/C=C/C(=O)Nc1ccc2c(c1)OCCO2 | -134 | 3 | 12 | 24* | 73* | 25* | 19
Cc1ccc(C)c(NC(=O)NNS(=O)(=O)c2ccc(C)c(C)c2)c1 | / | / | / | / | / | 3 | /
Cc1ccc(-n2ncc(Br)c(Br)c2=O)cc1 | 94* | 101* | 106* | 2 | 0 | 102* | 30*
Cc1ccc(NS(=O)(=O)c2ccc(-c3cnc(C4CC4)o3)cc2)cc1 | / | / | / | / | / | 56* | 32*
Cc1ccc(NC(=S)NNC(=O)c2ccccc2OC(F)F)cc1 | -14 | 26* | 41* | 45* | 1 | 28* | 11
CN(C)c1ccc(-c2nn3c(-c4ccccc4Cl)nnc3s2)cc1 | 90* | 9 | 13 | 29* | 78* | 35* | 57*
COC(=O)C1=C(C)NC2=C(C(=O)CCC2)C1c1ccc(-c2ccsc2C(=O)OC)o1 (centres undefined) | / | 0 | -2 | / | 1 | -2 | /
COc1ccccc1C(=O)Nc1nc2ccccc2s1 | / | / | / | / | / | 29* | 28*
COc1cc(C(=O)N2CCN(c3cccc(C)c3C)CC2)cc(OC)c1OC | 95* | 70* | 71* | 13 | 64* | 82* | 58*
O=C(Cc1ccc(N2CCNC2=O)cc1)N1CCCC(Nc2ccc(F)c(F)c2)C1 (centres undefined) | / | / | / | / | / | 48* | 35*
Cc1cnc(NC(=O)COc2cccc3c2OC(C)(C)C3)s1 | 29 | 6 | 11 | 2 | 1 | 30* | 34*
COc1ccc(C(=O)C2CCCN(C/C=C/c3ccccc3OC)C2)c(OC)c1 (centres undefined) | 8 | 10 | 3 | 3 | -1 | 3 | /
Cc1ccc(-n2[nH]c(C)c(/C=N/c3ccccn3)c2=O)cc1 | -12 | 11 | 16 | 2 | 2 | 14 | /
CCn1cc(C(=O)NCC(OC)OC)c(=O)c2cc(S(=O)(=O)N3CCC(C)CC3)ccc21 | / | / | / | / | / | 32* | 25*
O=C(N/N=C/c1ccc(Cl)cc1)c1cc(-c2cccnc2)nc2ccccc12 | 44 | -2 | 8 | 14 | -1 | 2 | /
Cc1nn(Cc2ccc(Cl)cc2)c(C)c1NC(=O)c1cc(-c2ccco2)on1 | -1 | -1 | 3 | 4 | -2 | 1 | /
COc1ccc(Nc2ncnc3scc(-c4ccc(OC)cc4)c23)cc1 | -4 | 1 | 6 | 13* | / | 24* | 20
CC1=Nc2ccccc2/C1=C/c1sc(=N)n(-c2nccs2)c1O | 8 | 0 | 15 | 8 | 7 | 27* | 41*
CCOc1c(Br)cc(CNc2ccc3c(c2)OCCO3)cc1OC | 94* | 80* | 77* | 12 | 132* | 76* | 54*
CCC(=O)c1ccc(OCC(O)CNC2CCCC2)cc1 (centres undefined) | / | / | / | / | / | -3 | /
O=C(O)CCn1c2c(c3ccccc31)CCCC2 | 5 | 6 | 10 | 1 | 2 | 0 | /
COc1ccc(/C=N/NC(=O)c2[nH]c3ccc(Cl)cc3c2-c2ccccc2)c(C(=O)O)c1OC | / | / | / | / | / | 88* | 12
O=[N+]([O-])c1ccc(Nc2ccccc2)nc1 | -16 | -2 | 1 | 1 | 1 | -1 | /

High-throughput results: PubChem, several laboratories
